Series [1] can be described thus: Dissociation constant, pKa by Sirius GLpKa titrator. The class given is physicochemical. Summed up:
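Potentiometric pKa measured on a Sirius GLpKa titrator; mean of n = 3 determinations unless marked as a single determination.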

Series [2] can be described thus: Inhibition of human KSP.
In series [3] the test system is A2780. As to the kind of experiment: Induction of mitotic arrest in human A2780 cells […] clr:NU/NU-nuBR mouse assessed as minimum plasma concentration required to induce maximum mitotic arrest after 22 hrs. The class given is functional.
The nature of series [4]: Inhibition of human KSP in presence of 30% mouse serum. In short, it runs like this: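 KSP ATPase assay as the primary one (0.25 nM KSP motor domain, microtubules, 1 mM ATP, pH 6.8, 3 h at RT, quinaldine red phosphate read-out), run with 30% mouse serum dialysed against reaction buffer (12-14 kDa cutoff). Mean of at least 3 experiments unless noted.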
Series [5] relates to A2780. In words: Induction of mitotic arrest in human A2780 cells expressing MDR1 after 16 hrs. It is filed as functional, cell-based. Conditions: A2780, 16 h.
The nature of series [6]: Ratio of IC50 for induction of mitotic arrest in human […] to IC50 for induction of mitotic arrest in […] human KB-V-1 cells. It is filed as functional. In short, it runs like this:
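Phospho-nucleolin mitotic-arrest assay in parental KB-3-1 and MDR1-overexpressing KB-V-1 cells (>500-fold higher MDR1 mRNA). Cells were treated in triplicate for 16 h across 10 000 to 0.1 nM (11-point, half-log series; 0.1% DMSO final). Total nucleolin was bead-captured from lysates and phospho-nucleolin detected by TG3 antibody plus a ruthenium-labelled secondary. Ratio = IC50 (KB-V-1) / IC50 (KB-3-1).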

In series [7] the target is Voltage-gated inwardly rectifying potassium channel KCNH2 (Homo sapiens, UniProt Q12809).
Series [8] concerns Rattus norvegicus. In words: AUC in rat at 12 mg/kg, iv. The class given is ADME, organism-based, Plasma. Further details: dose 12 mg/kg, route intravenous. Conditions: in vivo.
Series [9] has as its system Rattus norvegicus. As to the kind of experiment: AUC in rat at 4 mg/kg, iv. It is filed as ADME, organism-based, Plasma. More on the design: dose 4 mg/kg, route intravenous. As to conditions: in vivo.
The test system of series [10] is Rattus norvegicus. As to the kind of experiment: AUC in rat at 1 mg/kg, iv. The class given is ADME, organism-based, Plasma. More on the design: dose 1 mg/kg, route intravenous. Conditions: in vivo.

Sequence of Voltage-gated inwardly rectifying potassium channel KCNH2 (Q12809 whole entry): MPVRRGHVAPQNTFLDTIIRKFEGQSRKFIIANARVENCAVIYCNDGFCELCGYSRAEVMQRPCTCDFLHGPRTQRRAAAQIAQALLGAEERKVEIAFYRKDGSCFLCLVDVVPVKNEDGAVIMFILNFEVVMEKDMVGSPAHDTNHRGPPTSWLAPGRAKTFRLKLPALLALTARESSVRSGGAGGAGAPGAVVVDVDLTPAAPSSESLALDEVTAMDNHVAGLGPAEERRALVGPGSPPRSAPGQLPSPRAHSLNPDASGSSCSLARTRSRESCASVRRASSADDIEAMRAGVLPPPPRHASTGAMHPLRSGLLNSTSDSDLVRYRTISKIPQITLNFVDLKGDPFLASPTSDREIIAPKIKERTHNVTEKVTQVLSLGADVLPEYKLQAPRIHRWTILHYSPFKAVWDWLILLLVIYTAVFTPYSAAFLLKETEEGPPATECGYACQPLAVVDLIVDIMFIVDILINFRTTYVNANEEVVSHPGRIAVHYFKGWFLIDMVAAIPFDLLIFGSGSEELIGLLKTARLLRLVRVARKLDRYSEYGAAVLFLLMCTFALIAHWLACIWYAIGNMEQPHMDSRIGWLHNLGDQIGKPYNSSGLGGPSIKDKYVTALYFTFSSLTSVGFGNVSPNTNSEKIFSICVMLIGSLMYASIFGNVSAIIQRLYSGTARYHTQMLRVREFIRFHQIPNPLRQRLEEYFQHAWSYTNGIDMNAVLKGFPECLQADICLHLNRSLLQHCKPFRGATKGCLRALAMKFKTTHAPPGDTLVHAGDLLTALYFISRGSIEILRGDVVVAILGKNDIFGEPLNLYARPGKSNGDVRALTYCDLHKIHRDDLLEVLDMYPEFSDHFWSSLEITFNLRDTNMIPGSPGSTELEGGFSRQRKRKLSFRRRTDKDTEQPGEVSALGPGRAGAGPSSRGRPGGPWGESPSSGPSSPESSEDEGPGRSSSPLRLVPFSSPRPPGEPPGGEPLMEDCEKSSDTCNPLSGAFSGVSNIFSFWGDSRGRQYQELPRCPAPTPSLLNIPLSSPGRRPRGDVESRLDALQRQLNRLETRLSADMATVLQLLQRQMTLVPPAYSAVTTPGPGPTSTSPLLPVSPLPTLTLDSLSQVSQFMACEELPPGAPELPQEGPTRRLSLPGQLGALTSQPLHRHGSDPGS

`CN(C(=O)N1CC(c2cc(F)ccc2F)=C[C@@]1(CO)c1ccccc1)C1CCN(CC(F)F)CC1` had a pKa in series [1] of 4.9. In series [2], this molecule came in with a concentration for half-maximal inhibition (IC50) of 34.1 nM.

As to `CN(C(=O)N1CC(c2cc(F)ccc2F)=C[C@@]1(CO)c1ccccc1)C1CCNCC1`, the pKa in series [1] is 9.8. For the same molecule, in series [2], the concentration for half-maximal inhibition (IC50) was 7.4 nM.

As for `CN1CCC(N(C)C(=O)N2CC(c3cc(F)ccc3F)=C[C@H]2c2ccccc2)CC1`, in series [3], the EC90 was 400 nM. In series [2], this molecule gave a 50% inhibitory concentration (IC50) of 4 nM.

The molecule `CN(C(=O)N1CC(c2cc(F)ccc2F)=C[C@@]1(CO)c1ccccc1)C1CCN(CC2CC2)CC1` came in with a pKa in series [1] of 9.1. Besides, half-maximal inhibition in [2] (IC50) required 5.1 nM.

With `CN1CCC(N(C)C(=O)N2CC(c3cc(F)ccc3F)=C[C@@]2(CO)c2ccccc2)CC1`, the 50% inhibitory concentration (IC50) in [4] was determined as 29.1 nM; in [2], 6.2 nM. The concentration for an effect of 90% (EC90) in series [3] was 125 nM. In series [1], this molecule displayed a pKa of 8.8. Also, in [5], the EC50 is 5.6 nM.

The molecule `CN(C(=O)N1CC(c2cc(F)ccc2F)=C[C@@]1(CO)c1ccccc1)C1CCN(C2CC2)CC1` had a pKa in series [1] of 7.5. The IC50 in [2] amounted to 5.9 nM.

Consider `CN1CC[C@@H](N(C)C(=O)N2CC(c3cc(F)ccc3F)=C[C@@]2(CO)c2ccccc2)[C@@H](F)C1`, for which the Ratio in series [6] turned out to be 4.8. This molecule also yielded an IC50 in series [2] of 13.3 nM. In [5], this molecule registered an EC50 of 13.8 nM.

For the molecule `CC(=O)O[C@H]1C(=O)[C@@]2(C)[C@H]([C@H](OC(=O)c3ccccc3)[C@]3(O)C[C@H](OC(=O)[C@H](O)[C@@H](NC(=O)c4ccccc4)c4ccccc4)C(C)=C1C3(C)C)[C@]1(OC(C)=O)CO[C@@H]1C[C@@H]2O` [PACLITAXEL], the IC50 in series [2] was 0.5 nM. In series [5], the EC50 is over 10000 nM.

Regarding `CN(C)C(=O)N1CC(c2cc(F)ccc2F)=C[C@@]1(CC[C@@H](N)C(F)F)c1ccccc1`, the IC50 was 84.2 nM in series [4], 15900 nM in series [7] and 5 nM in series [2]. Moreover, in series [3], the 90% effect concentration (EC90) worked out at 1425 nM. In addition, in series [5], the EC50 stood at 22.5 nM.

Turning to `CN1CC[C@@H](N(C)C(=O)N2CC(c3cc(F)ccc3F)=C[C@@]2(CO)c2ccccc2)[C@H](F)C1`, the Ratio in [6] was 2.9. This molecule also yielded a half-maximal inhibitory concentration (IC50) in [2] of 11.9 nM. Besides, the EC50 in series [5] was 37.6 nM.

`CN1CC[C@H](N(C)C(=O)N2CC(c3cc(F)ccc3F)=C[C@@]2(CO)c2ccccc2)[C@@H](F)C1`: the Ratio in series [6] is reported as 2.4. The IC50 is 36900 nM in series [7] and 11.5 nM in [2]. In series [1], this molecule displayed a pKa of 6.6. This molecule displayed an EC50 in [5] of 16.5 nM.

On to `CN(C)C(=O)N1CC(c2cc(F)ccc2F)=C[C@@]1(CO)c1ccccc1`, for which the IC50 in series [2] was 78 nM.

For `CN(C(=O)N1CC(c2cc(F)ccc2F)=C[C@@]1(CO)c1ccccc1)C1CCN(CCF)CC1`, the IC50 was determined as 38.8 nM in series [4] and 5 nM in series [2]. The exposure (AUC) in [8] was determined as 9.5 µM·h; in series [9], 2.5 µM·h; in series [10] it was 0.5 µM·h. Further, in series [3], the EC90 amounted to 100 nM. Further, the pKa in series [1] turned out to be 7.6. Besides, the EC50 in [5] was determined as 4.8 nM.

The values are drawn from ChEMBL document CHEMBL1155077, “Kinesin spindle protein (KSP) inhibitors. 9. Discovery of (2S)-4-(2,5-difluorophenyl)-n-[(3R,4S)-3-fluoro-1-methylpiperidin-4-yl]-2-(hydroxymethyl)-N-methyl-2-phenyl-2,5-dihydro-1H-pyrrole-1-carboxamide (MK-0731) for the treatment of taxane-refractory cancer” (J Med Chem, 2008).
